# Key:
# Acinetobacter baumannii [1] = test: Antibacterial activity agains OXA23-producing multidrug resistant Acinetobacter baumannii assessed as reduction in bacterial growth incubated for 18 to 20 hrs by CLSI based microdilution method; format: functional; conditions: time 18-20 hrs
# Summary of the method: (§1)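 Broth microdilution per CLSI. Compounds dissolved in DMSO (levofloxacin and meropenem in water) as 64 μg/mL stock, then serial twofold dilutions in broth giving 64 to 0.008 μg/mL. […] Clinical isolates tested as several strains per group; racemic GP-1 served as positive control; values given as MIC ranges.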
# Escherichia coli [2] = test: Antibacterial activity against multidrug resistant wild type Escherichia coli NCTC 13353 assessed as reduction in bacterial growth incubated for 18 to 20 hrs by CLSI based microdilution method; format: functional; conditions: time 18-20 hrs; summary of the method: as §1
# Escherichia coli [3] = test: Antibacterial activity against multidrug resistant wild type Escherichia coli ATCC BAA-2340 assessed as reduction in bacterial growth incubated for 18 to 20 hrs by CLSI based microdilution method; format: functional; conditions: time 18-20 hrs; summary of the method: as §1
# Klebsiella pneumoniae [4] = test: Antibacterial activity agains wild type Klebsiella pneumoniae ATCC BAA-2470 assessed as reduction in bacterial growth incubated for 18 to 20 hrs by CLSI based microdilution method; format: functional; conditions: time 18-20 hrs; summary of the method: as §1
# Escherichia coli [5] = test: Antibacterial activity against ESBL-producing multidrug resistant Escherichia coli assessed as reduction in bacterial growth incubated for 18 to 20 hrs by CLSI based microdilution method; format: functional; conditions: time 18-20 hrs; summary of the method: as §1
# Pseudomonas aeruginosa [6] = test: Antibacterial activity against wild type Pseudomonas aeruginosa ATCC 27853 assessed as reduction in bacterial growth incubated for 18 to 20 hrs by CLSI based microdilution method; format: functional; conditions: time 18-20 hrs
# Summary of the method: (§2)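 CLSI broth microdilution. Compounds in DMSO (levofloxacin and meropenem in water), serial twofold dilutions in broth, 64 to 0.008 μg/mL. […] Results reported as MIC ranges across strains.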
# Klebsiella pneumoniae [7] = test: Antibacterial activity agains wild type Klebsiella pneumoniae ATCC BAA-1705 assessed as reduction in bacterial growth incubated for 18 to 20 hrs by CLSI based microdilution method; format: functional; conditions: time 18-20 hrs; summary of the method: as §2
# Klebsiella pneumoniae [8] = test: Antibacterial activity against KPC2-producing multidrug resistant Klebsiella pneumoniae assessed as reduction in bacterial growth incubated for 18 to 20 hrs by CLSI based microdilution method; format: functional; conditions: time 18-20 hrs; summary of the method: as §1
# Acinetobacter baumannii [9] = test: Antibacterial activity against wild type Acinetobacter baumannii NCTC 13304 assessed as reduction in bacterial growth incubated for 18 to 20 hrs by CLSI based microdilution method; format: functional; conditions: time 18-20 hrs; summary of the method: as §1
# Pseudomonas aeruginosa [10] = test: Antibacterial activity against IMP4-producing multidrug resistant Pseudomonas aeruginosa assessed as reduction in bacterial growth incubated for 18 to 20 hrs by CLSI based microdilution method; format: functional; conditions: time 18-20 hrs; summary of the method: as §1
# Escherichia coli [11] = test: Antibacterial activity against ESBL-producing Escherichia coli ATCC 35218 strains 15 1 to 3 assessed as reduction in bacterial growth incubated for 18 to 20 hrs by CLSI based microdilution method; format: functional; conditions: time 18-20 hrs; summary of the method: as §2
# Staphylococcus aureus = test: Antibacterial activity against methicillin-sensitive Staphylococcus aureus strains 15 1 to 4 assessed as reduction in bacterial growth incubated for 18 to 20 hrs by CLSI based microdilution method; format: functional; conditions: time 18-20 hrs; summary of the method: as §1
# [12] = test system: Staphylococcus epidermidis; test: Antibacterial activity against methicillin-sensitive Staphylococcus epidermidis strains 15 1 to 4 assessed as reduction in bacterial growth incubated for 18 to 20 hrs by CLSI based microdilution method; format: functional; conditions: time 18-20 hrs; summary of the method: as §1
# Pseudomonas aeruginosa [13] = test: Antibacterial activity against multidrug resistant Pseudomonas aeruginosa strains 15 1 to 3 assessed as reduction in bacterial growth incubated for 18 to 20 hrs by CLSI based microdilution method; format: functional; conditions: time 18-20 hrs; summary of the method: as §1
# Escherichia coli [14] = test: Antibacterial activity against Escherichia coli ATCC 35218 strains 15 1 to 3 assessed as reduction in bacterial growth incubated for 18 to 20 hrs by CLSI based microdilution method; format: functional; conditions: time 18-20 hrs; summary of the method: as §2
# [15] = Metabolic stability in human liver microsome assessed as metabolic bioavailability at 0.1 uM in presence of NADPH incubated upto 60 mins by LC-MS/MS analysis; format: ADME; conditions: liver microsomes
# Summary of the method: (§3)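 Compound at 0.1 μM final, in 0.01% DMSO with 0.005% BSA. Incubated with rat or human liver microsomes at 0.33 mg/mL in 0.1 M Tris-HCl, pH 7.4, with 5 mM MgCl₂ and 1 mM NADPH, at 37 °C. Samples at 0, 7, 17, 30 and 60 min quenched with cold methanol and analysed by LC-MS/MS. Half-life, Cl_int and MF% derived as previously described.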
# [16] = Metabolic stability in rat liver microsome assessed as metabolic bioavailability at 0.1 uM in presence of NADPH incubated upto 60 mins by LC-MS/MS analysis; format: ADME; conditions: liver microsomes; summary of the method: as §3
# [17] = Metabolic stability in rat liver microsome assessed as elimination half life at 0.1 uM in presence of NADPH incubated upto 60 mins by LC-MS/MS analysis; format: ADME; conditions: liver microsomes, read-out: beta t1/2; summary of the method: as §3
# [18] = Metabolic stability in rat liver microsome assessed as intrinsic clearance at 0.1 uM in presence of NADPH incubated upto 60 mins by LC-MS/MS analysis; format: ADME; conditions: microsomes, 1 h; summary of the method: as §3
# [19] = Metabolic stability in human liver microsome assessed as elimination half life at 0.1 uM in presence of NADPH incubated upto 60 mins by LC-MS/MS analysis; format: ADME; conditions: liver microsomes, read-out: beta t1/2; summary of the method: as §3
# [20] = Metabolic stability in human liver microsome assessed as intrinsic clearance at 0.1 uM in presence of NADPH incubated upto 60 mins by LC-MS/MS analysis; format: ADME; conditions: microsomes, 1 h; summary of the method: as §3
# [21] = target: hERG (KCNH2) potassium channel (Homo sapiens, UniProt Q12809); test: Inhibition of hERG potassium channel assessed as maximum inhibition rate at 40 uM at -80 mV holding potential incubated for 120 seconds by whole cell-automated voltage clamp analysis assay relative to control; format: toxicity; conditions: time 120 sec
# Summary of the method: (§4)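 Automated whole-cell patch clamp, holding potential −80 mV. Voltage protocol applied every 20 s. Baseline set with external solution containing 0.1% DMSO and stabilised 3 min. Compound applied until steady state, at least 3 min, then washout. Maximum tested concentration 40 μM, or 3 μM for cisapride as positive control.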
# [22] = target: Voltage-gated inwardly rectifying potassium channel KCNH2 (Homo sapiens, UniProt Q12809); test: Inhibition of hERG potassium channel assessed as […] at -80 mV holding potential incubated for 120 seconds by whole cell-automated voltage clamp analysis assay; format: toxicity; summary of the method: as §4
# Chain of Voltage-gated inwardly rectifying potassium channel KCNH2 (Q12809 whole entry): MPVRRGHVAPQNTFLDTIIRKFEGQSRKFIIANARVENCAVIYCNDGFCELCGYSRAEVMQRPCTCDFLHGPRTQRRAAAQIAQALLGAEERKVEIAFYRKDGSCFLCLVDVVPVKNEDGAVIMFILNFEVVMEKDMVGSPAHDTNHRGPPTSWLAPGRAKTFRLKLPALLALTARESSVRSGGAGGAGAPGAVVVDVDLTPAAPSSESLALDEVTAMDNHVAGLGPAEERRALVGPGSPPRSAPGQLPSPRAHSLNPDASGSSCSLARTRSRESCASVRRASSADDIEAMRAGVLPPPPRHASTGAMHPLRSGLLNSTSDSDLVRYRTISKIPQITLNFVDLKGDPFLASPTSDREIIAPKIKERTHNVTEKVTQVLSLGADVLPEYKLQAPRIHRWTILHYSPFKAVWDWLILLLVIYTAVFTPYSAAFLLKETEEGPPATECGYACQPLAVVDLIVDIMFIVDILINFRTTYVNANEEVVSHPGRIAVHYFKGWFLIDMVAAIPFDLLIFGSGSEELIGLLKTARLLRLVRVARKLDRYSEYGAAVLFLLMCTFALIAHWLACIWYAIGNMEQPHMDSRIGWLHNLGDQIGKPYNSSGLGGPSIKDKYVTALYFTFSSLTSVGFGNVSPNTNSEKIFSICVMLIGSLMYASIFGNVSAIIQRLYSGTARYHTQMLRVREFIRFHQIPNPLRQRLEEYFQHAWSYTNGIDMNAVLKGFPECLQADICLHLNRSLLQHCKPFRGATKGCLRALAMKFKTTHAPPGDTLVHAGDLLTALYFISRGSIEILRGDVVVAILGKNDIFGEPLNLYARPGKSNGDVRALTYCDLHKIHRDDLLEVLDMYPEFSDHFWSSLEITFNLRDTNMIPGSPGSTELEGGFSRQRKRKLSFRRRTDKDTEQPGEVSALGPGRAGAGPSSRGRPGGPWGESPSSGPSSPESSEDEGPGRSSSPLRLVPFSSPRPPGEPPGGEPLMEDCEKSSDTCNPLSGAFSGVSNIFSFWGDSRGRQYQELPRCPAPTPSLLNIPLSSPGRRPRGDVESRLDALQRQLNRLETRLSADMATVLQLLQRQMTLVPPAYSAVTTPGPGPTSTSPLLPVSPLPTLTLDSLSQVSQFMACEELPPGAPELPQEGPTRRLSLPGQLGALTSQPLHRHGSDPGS
# Chain of hERG (KCNH2) potassium channel (Q12809 whole entry): as above
structure (smiles),measurement,setting,value
C[C@@H](O)[C@H]1C(=O)N2C(C(=O)O)=C(S[C@@H]3CN[C@H](C(=O)N(C)C)C3)[C@H](C)[C@H]12 [MEROPENEM],MIC,Acinetobacter baumannii [1],> 32 µg/mL
same,MIC,Escherichia coli [2],0.06 µg/mL
same,MIC,Escherichia coli [3],4 µg/mL
same,MIC,Klebsiella pneumoniae [4],16 µg/mL
same,MIC,Escherichia coli [5],0.25 µg/mL
same,MIC,Pseudomonas aeruginosa [6],1 µg/mL
same,MIC,Klebsiella pneumoniae [7],16 µg/mL
same,MIC,Klebsiella pneumoniae [8],≥ 64 µg/mL
same,MIC,Acinetobacter baumannii [9],> 32 µg/mL
same,MIC,Pseudomonas aeruginosa [10],8 µg/mL
CNc1cc(F)cc2c1[nH]c1nc(Oc3cnc(C)nc3)nc(N3CC(=C(Br)CN)C3)c12,MIC,Escherichia coli [11],0.06 µg/mL
same,MIC,Staphylococcus aureus,< 0.008 µg/mL
same,MIC,[12],< 0.008 µg/mL
same,MIC,Pseudomonas aeruginosa [13],2 µg/mL
same,MIC,Escherichia coli [14],0.015 µg/mL
CCC(CO)=C1CN(c2nc(C(=O)Nc3cnc(C)nc3)nc3[nH]c4c(NC)cc(F)cc4c23)C1,MIC,Escherichia coli [11],> 64 µg/mL
same,MIC,Escherichia coli [14],> 64 µg/mL
CCC(CO)=C1CN(c2nc(Oc3cnc(C)nc3)nc3[nH]c4c(NC)cc(F)cc4c23)C1,"Fh at 1 h, 0.1 µM",[15],27.6%
same,"Fh at 1 h, 0.1 µM",[16],14.8%
same,MIC,Escherichia coli [11],0.25 µg/mL
same,MIC,Staphylococcus aureus,< 0.008 µg/mL
same,half-life at 0.1 µM,[17],0.76 h
same,CLH,[18],256.1 mL/min/g
same,MIC,[12],< 0.008 µg/mL
same,MIC,Pseudomonas aeruginosa [13],≥ 64 µg/mL
same,half-life at 0.1 µM,[19],1.27 h
same,CLH,[20],51.4 mL/min/g
same,MIC,Escherichia coli [14],0.25 µg/mL
CCC(CN)=C1CN(c2nc(S(C)(=O)=O)nc3[nH]c4c(NC)cc(F)cc4c23)C1,MIC,Escherichia coli [11],> 16 µg/mL
same,MIC,Staphylococcus aureus,> 16 µg/mL
same,MIC,[12],> 16 µg/mL
same,MIC,Pseudomonas aeruginosa [13],> 16 µg/mL
same,MIC,Escherichia coli [14],> 16 µg/mL
CCC(CN)=C1CN(c2nc(Oc3cnc(C4CC4)nc3)nc3[nH]c4c(NC)cc(F)cc4c23)C1,MIC,Escherichia coli [11],0.03 µg/mL
same,"inhibition at 2 min, 40 µM",[21],62%
same,MIC,Staphylococcus aureus,< 0.008 µg/mL
same,MIC,[12],< 0.008 µg/mL
same,MIC,Pseudomonas aeruginosa [13],0.5 µg/mL
same,IC50,[22],23.4 µM
same,MIC,Escherichia coli [14],0.015 µg/mL
CNc1cc(F)cc2c1[nH]c1nc(Oc3cnc(C)nc3)nc(N3CC(=C(C)CN)C3)c12,MIC,Escherichia coli [11],2 µg/mL
same,"inhibition at 2 min, 40 µM",[21],4.8%
same,MIC,Staphylococcus aureus,< 0.008 µg/mL
same,MIC,[12],< 0.008 µg/mL
same,MIC,Pseudomonas aeruginosa [13],> 4 µg/mL
same,IC50,[22],> 40 µM
same,MIC,Escherichia coli [14],0.06 µg/mL
CCC(CN)=C1CN(c2nc(NS(C)(=O)=O)nc3[nH]c4c(NC)cc(F)cc4c23)C1,MIC,Escherichia coli [11],> 16 µg/mL
same,MIC,Staphylococcus aureus,> 16 µg/mL
same,MIC,[12],> 16 µg/mL
same,MIC,Pseudomonas aeruginosa [13],> 16 µg/mL
same,MIC,Escherichia coli [14],> 16 µg/mL
[2H]C([2H])([2H])Nc1cc(F)cc2c1[nH]c1nc(Oc3cnc(C)nc3)nc(N3CC(=C(CC)CN)C3)c12,"Fh at 1 h, 0.1 µM",[15],49.6%
same,"Fh at 1 h, 0.1 µM",[16],41%
same,MIC,Acinetobacter baumannii [1],0.25 µg/mL
same,half-life at 0.1 µM,[17],0.548 h
same,MIC,Escherichia coli [2],0.125 µg/mL
same,MIC,Escherichia coli [3],0.25 µg/mL
same,CLH,[18],63.9 mL/min/g
same,MIC,Klebsiella pneumoniae [4],2 µg/mL
same,MIC,Escherichia coli [5],0.5 µg/mL
same,MIC,Pseudomonas aeruginosa [6],2 µg/mL
same,MIC,Klebsiella pneumoniae [7],4 µg/mL
same,MIC,Klebsiella pneumoniae [8],1 µg/mL
same,half-life at 0.1 µM,[19],1.75 h
same,MIC,Acinetobacter baumannii [9],0.25 µg/mL
same,CLH,[20],20 mL/min/g
same,MIC,Pseudomonas aeruginosa [10],4 µg/mL
[2H]C([2H])([2H])Nc1cc(F)cc2c1[nH]c1nc(Oc3cnc(C)nc3)nc(N3CC(=C(C)[C@H](C)N)C3)c12,MIC,Acinetobacter baumannii [1],0.5 µg/mL
same,MIC,Escherichia coli [2],0.125 µg/mL
same,MIC,Escherichia coli [3],0.5 µg/mL
same,MIC,Klebsiella pneumoniae [4],2 µg/mL
same,MIC,Escherichia coli [5],0.5 µg/mL
same,MIC,Pseudomonas aeruginosa [6],2 µg/mL
same,MIC,Klebsiella pneumoniae [7],8 µg/mL
same,MIC,Klebsiella pneumoniae [8],2 µg/mL
same,MIC,Acinetobacter baumannii [9],0.5 µg/mL
same,MIC,Pseudomonas aeruginosa [10],8 µg/mL
CCC(CN)=C1CN(c2nc(Oc3cnc(C(C)(C)O)nc3)nc3[nH]c4c(NC)cc(F)cc4c23)C1,MIC,Escherichia coli [11],1 µg/mL
same,MIC,Staphylococcus aureus,< 0.008 µg/mL
same,MIC,[12],< 0.008 µg/mL
same,MIC,Pseudomonas aeruginosa [13],> 16 µg/mL
same,MIC,Escherichia coli [14],0.5 µg/mL

# Source: ChEMBL document CHEMBL5096186, “Design, Synthesis, and Biological Evaluation of Novel Pyrimido[4,5-b]indole Derivatives Against Gram-Negative Multidrug-Resistant Pathogens” (J Med Chem, 2021)
